Results: ChEMBL document CHEMBL1287666, “Synthesis and in vitro antifungal activities of new 3-substituted benzopyrone derivatives” (2010)
Values after ≈ are worked out from the molar mass of the structure shown.

Experiments:
Type in all cases: functional
Trichophyton rubrum [1] = assay: Antifungal activity against Trichophyton rubrum
Candida albicans = assay: Antifungal activity against Candida albicans by serial dilution method
Outline: (§1)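 Broth serial dilution in 96-well microplates against a panel of five human pathogenic fungi. Activity is reported as the minimal inhibitory concentration (MIC), and fluconazole served as the positive control.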

Cryptococcus neoformans = assay: Antifungal activity against Cryptococcus neoformans by serial dilution method; outline: as §1
Candida parapsilosis = assay: Antifungal activity against Candida parapsilosis clinical isolate by serial dilution method; settings: Lodderomyces parapsilosis; outline: as §1
Trichophyton rubrum [2] = assay: Antifungal activity against Trichophyton rubrum clinical isolate by serial dilution method; outline: as §1
Nannizzia gypsea = assay: Antifungal activity against Microsporum gypseum clinical isolate by serial dilution method; outline: as §1

SMILES | MIC80 (Trichophyton rubrum [1]) | MIC (Candida albicans) | MIC (Cryptococcus neoformans) | MIC (Candida parapsilosis) | MIC (Trichophyton rubrum [2]) | MIC (Nannizzia gypsea)
CCCCC(=O)OCC#Cc1coc2cc(OC)ccc2c1=O | 1.5 µg/mL (≈ 4.77 µM) | 25 µg/mL (≈ 79.5 µM) | 25 µg/mL (≈ 79.5 µM) | 25 µg/mL (≈ 79.5 µM) | 1.5 µg/mL (≈ 4.77 µM) | 25 µg/mL (≈ 79.5 µM)
COc1ccc2c(=O)c(C#CCO)coc2c1 |  | > 100 µg/mL | > 100 µg/mL | > 100 µg/mL | > 100 µg/mL | > 100 µg/mL
COc1ccc2c(=O)c(C#CCOC(C)=O)coc2c1 |  | > 100 µg/mL | > 100 µg/mL | > 100 µg/mL | > 100 µg/mL | 25 µg/mL (≈ 91.8 µM)
CCCCCCCC(=O)OCC#Cc1coc2cc(OC)ccc2c1=O |  | > 100 µg/mL | > 100 µg/mL | > 100 µg/mL | > 100 µg/mL | > 100 µg/mL
COc1ccc2c(=O)c(C#CCOC(=O)CCCCC(C)C)coc2c1 |  | > 100 µg/mL | 50 µg/mL (≈ 140 µM) | 25 µg/mL (≈ 70.1 µM) | 12.5 µg/mL (≈ 35.1 µM) | 12.5 µg/mL (≈ 35.1 µM)
COc1ccc2c(=O)c(C#CCOC(=O)C3C(C)(C)C3(C)C)coc2c1 |  | > 100 µg/mL | > 100 µg/mL | > 100 µg/mL | > 100 µg/mL | 12.5 µg/mL (≈ 35.3 µM)
COc1ccc2c(=O)c(C#CCOC(=O)c3ccc([N+](=O)[O-])cc3)coc2c1 |  | > 100 µg/mL | > 100 µg/mL | > 100 µg/mL | > 100 µg/mL | > 100 µg/mL
COc1ccc2c(=O)c(C#CCOC(=O)c3cc([N+](=O)[O-])cc([N+](=O)[O-])c3)coc2c1 |  | > 100 µg/mL | > 100 µg/mL | > 100 µg/mL | 50 µg/mL (≈ 118 µM) | 50 µg/mL (≈ 118 µM)
COc1ccc2c(=O)c(C#CCOC(=O)c3ccccc3)coc2c1 |  | > 100 µg/mL | > 100 µg/mL | > 100 µg/mL | > 100 µg/mL | > 100 µg/mL
COc1ccc2c(=O)c(C#CCOC(=O)Cc3ccccc3)coc2c1 |  | > 100 µg/mL | > 100 µg/mL | > 100 µg/mL | > 100 µg/mL | > 100 µg/mL
COc1ccc2c(=O)c(C#CCOC(=O)Cc3ccc(Cl)cc3)coc2c1 |  | > 100 µg/mL | > 100 µg/mL | > 100 µg/mL | > 100 µg/mL | > 100 µg/mL
COc1ccc2c(=O)c(C#CCOC(=O)Cc3ccccc3Cl)coc2c1 |  | > 100 µg/mL | > 100 µg/mL | > 100 µg/mL | 50 µg/mL (≈ 131 µM) | 50 µg/mL (≈ 131 µM)
CCC(=O)OCC#Cc1coc2cc(OC)ccc2c1=O |  | 25 µg/mL (≈ 87.3 µM) | 25 µg/mL (≈ 87.3 µM) | 25 µg/mL (≈ 87.3 µM) | 6.25 µg/mL (≈ 21.8 µM) | 12.5 µg/mL (≈ 43.7 µM)
CCCC(=O)OCC#Cc1coc2cc(OC)ccc2c1=O |  | 12.5 µg/mL (≈ 41.6 µM) | 50 µg/mL (≈ 166 µM) | 50 µg/mL (≈ 166 µM) | 12.5 µg/mL (≈ 41.6 µM) | 25 µg/mL (≈ 83.2 µM)
COc1ccc2c(=O)c(C#CCOC(=O)C(C)C)coc2c1 |  | 50 µg/mL (≈ 166 µM) | 50 µg/mL (≈ 166 µM) | 12.5 µg/mL (≈ 41.6 µM) | 3.12 µg/mL (≈ 10.4 µM) | 25 µg/mL (≈ 83.2 µM)
COc1ccc2c(=O)c(C#CCOC(=O)CC(C)C)coc2c1 |  | > 100 µg/mL | 50 µg/mL (≈ 159 µM) | 50 µg/mL (≈ 159 µM) | 6.25 µg/mL (≈ 19.9 µM) | 25 µg/mL (≈ 79.5 µM)
CCCCCC(=O)OCC#Cc1coc2cc(OC)ccc2c1=O |  | > 100 µg/mL | > 100 µg/mL | 50 µg/mL (≈ 152 µM) | 25 µg/mL (≈ 76.1 µM) | 12.5 µg/mL (≈ 38.1 µM)
COc1ccc2c(=O)c(C#CCOC(=O)C3CCCCC3)coc2c1 |  | > 100 µg/mL | > 100 µg/mL | > 100 µg/mL | > 100 µg/mL | > 100 µg/mL
CCCCCCC(=O)OCC#Cc1coc2cc(OC)ccc2c1=O |  | > 100 µg/mL | > 100 µg/mL | > 100 µg/mL | > 100 µg/mL | > 100 µg/mL
OC(Cn1cncn1)(Cn1cncn1)c1ccc(F)cc1F [FLUCONAZOLE] |  | 0.25 µg/mL (≈ 0.816 µM) | 1 µg/mL (≈ 3.27 µM) | 32 µg/mL (≈ 104 µM) | 0.25 µg/mL (≈ 0.816 µM) | 0.5 µg/mL (≈ 1.63 µM)
